The list is not random: actives were taken first. Their share in the collection is about 1.7%.
Scp1 inh: Scp-1 (human) phosphatase inhibition; inhibition, % at 20 µM; 340,000 tested, 0.88% active; Recombinant Scp1, phosphopeptide, malachite green phosphate absorbance;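 active = inhibition above about 50% at 20 µM, limit read from the data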
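Assay system: SCP-1 catalytic fragment, aa 76-261 | Buffer or medium: Tris acetate buffer pH 5.5 with MgCl2 and Tween-20 | Compound: One concentration, 20 µM, with 1.0% DMSO | Also added: Phospho 17-mer peptide substrate | Signal: Absorbance at 630 nm | Incubation: 45 min enzyme reaction at room temperature | Measure: % inhibition of SCP-1 phosphate liberation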
LMPTP inh: LMPTP (human) inhibition | recombinant LMPTP-A, OMFP fluorogenic substrate, fluorescence intensity | 360,000 tested, 0.22% active | inhibition, % at 20 µM | P24666;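 active = compounds that cut the enzyme signal by at least half of the control window in the single-dose screen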
Target sequence (P24666 whole entry, looked up): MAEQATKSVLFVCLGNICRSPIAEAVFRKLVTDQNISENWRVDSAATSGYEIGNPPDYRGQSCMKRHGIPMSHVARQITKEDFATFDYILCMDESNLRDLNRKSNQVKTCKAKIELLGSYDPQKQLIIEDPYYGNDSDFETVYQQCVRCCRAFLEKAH
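Test system: LMPTP-A phosphatase enzyme; input: 0.625 nM LMPTP-A final; reagent: OMFP substrate, 400 µM final; compound dosing: 20 µM single dose, 3% DMSO; incubation: 50 min dark incubation at room temperature; measured by: endpoint fluorescence intensity from OMFP dephosphorylation; measure: % inhibition relative to no-enzyme and uninhibited control wells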
Pemphigus Ab inh: blocks pemphigus antibody binding to human desmoglein-3 | DSG3-coupled beads, scFv-anti-DSG3-GFP binding, flow cytometry; hits give low values | binding (percent of control), % at 10 µM | 310,000 tested, 0.48% active;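 active = binding more than 3 SD below its plate's average and above zero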;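 also: hits lower antibody fragment binding to DSG3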
STEP inh: inhibitors of human striatal-enriched phosphatase STEP; P54829; recombinant STEP, OMFP fluorogenic substrate, fluorescence; inhibition, % at 20 µM; 360,000 tested, 0.25% active; AID 588621;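 active = inhibition at 20 µM, scaled per plate between control wells, above about 37%, limit read from the data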
Target sequence (P54829 whole entry, looked up): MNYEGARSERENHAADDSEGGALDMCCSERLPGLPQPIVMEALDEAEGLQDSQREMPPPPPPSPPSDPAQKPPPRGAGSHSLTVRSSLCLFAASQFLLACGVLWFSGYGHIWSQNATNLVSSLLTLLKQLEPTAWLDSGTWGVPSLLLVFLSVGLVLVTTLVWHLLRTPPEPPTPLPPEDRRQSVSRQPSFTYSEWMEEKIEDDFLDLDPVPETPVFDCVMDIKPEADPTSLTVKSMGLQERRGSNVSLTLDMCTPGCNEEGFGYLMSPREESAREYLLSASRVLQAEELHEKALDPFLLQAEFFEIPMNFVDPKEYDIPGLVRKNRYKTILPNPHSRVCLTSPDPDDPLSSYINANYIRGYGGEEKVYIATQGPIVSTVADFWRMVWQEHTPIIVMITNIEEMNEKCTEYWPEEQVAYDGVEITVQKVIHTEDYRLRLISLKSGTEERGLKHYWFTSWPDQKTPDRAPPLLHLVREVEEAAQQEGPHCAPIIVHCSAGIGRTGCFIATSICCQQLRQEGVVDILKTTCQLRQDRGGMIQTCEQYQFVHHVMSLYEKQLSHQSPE
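Assay system: isolated STEP enzyme. Buffer or medium: pH 6.0 Bis-Tris with DTT and Tween 20. Also added: fluorogenic phosphatase substrate OMFP at 25 µM final. Dosing: 20 µM, 1% DMSO. Timing: 20 min reaction, room temperature, in the dark. Measured by: fluorescence intensity, excitation 480 nm, emission 540 nm. Evaluation: normalized % inhibition.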
SUMO1 PPI mod: alters human SUMO1 binding to SIM partners; inhibition, % at 20 µM; P63165; AID 602429; 360,000 tested, 0.33% active; SUMO1 binding to a labelled peptide, TR-FRET, 1 h; in the data active = inhibition above about 37%
Scp1 confirm: confirmation of human Scp-1 phosphatase inhibitors; shares compounds with Scp1 inh; 2,500 tested, 61% active; inhibition, % at 20 µM; recombinant SCP-1 catalytic domain, phosphate release, malachite green absorbance; AID 540281
MG interference: colorimetric interference in Scp-1 counter-screen. shares compounds with Scp1 inh. AID 540313. 2,500 tested, under 10 active. apparent inhibition (interference), % at 20 µM. Colorimetric interference counterscreen, malachite green absorbance 630 nm;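 also: compounds added after enzyme reaction finished so only phosphate colour detection is probed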
Scp-1 Tm shift: binds human Scp-1, shifting its melting temperature; 1,500 tested, 25% active; Recombinant SCP1, Sypro Orange thermal shift Tm; thermal shift relative to vanadate control, % at 40 µM; shares compounds with Scp1 inh;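 active = substances whose mean melting-temperature shift, as a percentage of the reference inhibitor's shift, reaches about 5.3%, limit read from the data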
Hits are given with their value; – = inactive; · = no result given.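 The calls were made as follows, unless noted: active = inhibition of at least 30% at 20 µM; inactive = the rest.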

SMILES | Scp1 inh | LMPTP inh | Pemphigus Ab inh | STEP inh | SUMO1 PPI mod | Scp1 confirm | MG interference | Scp-1 Tm shift
O=[N+]([O-])c1cc(-c2ccc(/C=N/n3cnnc3)o2)ccc1Cl | – | – | – | – | – | · | · | ·
COc1ccc(NC(=O)c2cc3ccccc3cc2OC)cc1 | – | – | – | – | – | · | · | ·
O=P(c1ccccc1)(c1ccccc1)c1cc(S(=O)(=O)O)ccc1O | 88 | – | – | 98 | – | 60 | – | –
Cc1ccccc1-c1cc2nc(NCc3ccc4occc4c3)n(C)c(=O)c2s1 | · | – | · | – | – | · | · | ·
O=C(O)c1ccc(COc2ccccc2/C=C2/NC(=O)N(c3cccc(Cl)c3)C2=O)cc1 | 66 | – | · | – | – | 65 | – | –
COc1ccccc1C(=O)NNC1CC(=O)N(c2ccc3c(c2)OCCO3)C1=O (stereo not given) | – | – | – | – | – | – | – | ·
C[C@H](CO)N1C[C@H](C)[C@@H](CN(C)C)Oc2c(NC(=O)c3ccncc3)cccc2C1=O | – | – | – | – | – | · | · | ·
CCOC(=O)Cn1c(=NC(=O)c2sc3ccccc3c2Cl)sc2cc(S(N)(=O)=O)ccc21 | 67 | 58 | – | – | – | 75 | – | 7.9
CCCn1nc(NC(=O)COC)c2cc3cc(C)ccc3nc21 | 62.2 | – | – | – | – | – | – | ·
CC(C)N(C)c1ncnc2c1ncn2[C@H]1CN(CCc2ccccc2)C[C@@H](CO)O1 | · | – | · | – | – | · | · | ·
CCOCCCNC(=O)Cn1cc2c(n1)CCCC2 | 75 | – | – | – | – | – | – | ·
CC(C)(C)C1=NN=C2c3ccccc3C(=O)C21 (stereo not given) | – | – | – | – | – | · | · | ·
COc1ccc(CNC(=O)CSc2nnc3c(n2)[nH]c2ccc(F)cc23)cc1 | 62 | – | – | – | – | 31 | – | –
COc1ccc(C(O)(c2ccccc2)C(C(=O)O)c2ccccc2)cc1 (stereo not given) | – | – | · | – | – | · | · | ·
CC(C)c1ccc(NC(=O)C2CC(=O)N(C(C)C)C2)cc1 (stereo not given) | – | – | · | – | – | – | – | ·
O=C(N/N=C/c1ccsc1)c1cc2ccccc2o1 | – | – | – | – | – | · | · | ·
O=C(COC(=O)c1nc(Cl)ccc1Cl)NCc1ccc(Cl)cc1 | – | – | · | – | – | · | · | ·
Cc1cccc(C(=O)Oc2ccc(/C=N/NC(=O)c3cc(O)cc(O)c3)cc2)c1 | 53 | – | – | 63 | – | 60 | – | –
Cc1ccc(-c2nc(NC(=O)CSc3nnc4scc(-c5ccccc5)n34)ns2)cc1 | 64 | – | – | – | – | 65 | – | –
Cc1csc(NC(=O)CSc2sc3c(O)cc(=O)[nH]c3c2C#N)n1 | 68 | – | – | – | – | 53 | – | 12
COC(=O)c1cccc(-n2c(C)cc(C=O)c2C)c1 | – | – | – | – | – | · | · | ·
CC(C)Sc1ncnc2[nH]ncc12 | – | – | – | – | – | · | · | ·
O=C(O)c1ccc2c(=O)n(-c3ccccc3)c(=S)[nH]c2c1 | 79 | – | – | – | – | – | – | ·
CCOC(=O)N1CCC(N2Cc3cccc(C(=O)NCc4ccc5c(c4)OCO5)c3C2=O)CC1 | 92 | – | – | – | – | 65 | – | –
COC(=O)c1[nH]c2c(c1C(=O)OC)CCc1ccccc1-2 | – | – | – | – | – | · | · | ·
SMILES | Scp1 inh | LMPTP inh | Pemphigus Ab inh | STEP inh | SUMO1 PPI mod | Scp1 confirm | MG interference | Scp-1 Tm shift
O=C1CNC(=O)/C1=C\N1CCN(C(c2ccccc2)c2ccccc2)CC1 | 55.5 | – | – | – | – | – | – | ·
CNC(=O)COc1coc(CN2CCN(C(=O)c3ccco3)CC2)cc1=O | – | – | – | – | – | · | · | ·
CCOc1ccc(C(=O)C[n+]2ccc(C(=O)NCc3ccccc3)cc2)cc1 | – | – | – | – | – | · | · | ·
O=C1Nc2ccccc2/C1=N/N=C/c1ccc(-c2ccc([N+](=O)[O-])cc2)o1 | 75 | – | 72 | – | – | 36 | – | 5.6
CCOc1ccc(CNC(=O)CS(=O)(=O)Cc2nc(-c3ccc(OC)cc3)oc2C)cc1 | – | – | – | – | – | · | · | ·
O=C(Nc1ccc(C(F)(F)F)cc1)C1CCN(c2cnccn2)CC1 | – | – | – | – | – | · | · | ·
O=P(O)(c1ccccc1)c1ccccc1O | – | – | – | – | – | · | · | ·
Cc1cc2oc(=O)cc(-c3ccccc3)c2c(C)c1-c1ccc(CO)cc1 | – | – | – | – | – | · | · | ·
O=C(Nc1ccc2c(c1)C(=O)NC2=O)c1ccc(Cl)s1 | 85.3 | – | – | – | – | – | – | ·
Cc1ccccc1NC(=S)N1CCN(c2ccccc2Cl)CC1 | – | – | – | – | – | · | · | ·
CCCN1C(=O)c2cc(C(=O)NC3CCCCCC3)ccc2C1O (stereo not given) | 60 | – | – | – | – | – | – | ·
Cc1ccc(OC(C)C(=O)Nc2ccccc2C(=O)NCc2cccnc2)cc1C (stereo not given) | – | – | – | – | – | · | · | ·
O=C(O)c1cccc(-n2cccc2C=C2C(=O)c3ccccc3C2=O)c1 | – | – | – | – | – | · | · | ·
Cc1cc2oc(C(=O)Nc3ccc(S(=O)(=O)Nc4nccs4)cc3)cc(=O)c2cc1Cl | 52 | – | – | – | – | – | – | ·
CC[C@H](C)NC(=O)c1ccc(Cn2c(=S)[nH]c3c([nH]c4ccc(OC)cc43)c2=O)cc1 | 57.0 | – | · | – | – | 43.1 | – | –
Cc1nn(-c2ccccc2)c(Cl)c1/C=N/NC(=O)c1cccc(S(=O)(=O)N2CCCC2)c1 | 94 | – | – | – | – | – | – | ·
Cc1nnc(NC(=O)COc2ccc3c(C)cc(=O)oc3c2)s1 | 70.8 | – | – | – | – | 65.1 | – | –
Cc1ccc(NC(=O)N2CCC(NC(=O)c3cccc(C)c3)CC2)cc1 | 103 | – | – | – | – | 55 | – | –
Cc1ccccc1N=C1NC(=O)/C(=C/c2cccn2-c2cccc(C(=O)O)c2)S1 | 66 | · | – | · | · | 65 | – | –
C[C@H](CO)N1C[C@H](C)[C@@H](CN(C)C(=O)Nc2ccccc2)Oc2c(NC(=O)c3ccncc3)cccc2C1=O | 88 | – | – | – | – | – | – | ·
O=C1CNc2cc(Cl)ccc2N1 | · | – | – | – | – | · | · | ·
Cc1cccc(NC(=O)CN2C(=O)S/C(=C\c3ccc(O)c([N+](=O)[O-])c3)C2=O)c1 | 80 | – | – | – | – | 77 | – | 26
O=C(O)c1cc([N+](=O)[O-])cc2ccccc12 | – | – | – | – | – | · | · | ·

Screening data: PubChem BioAssay, several laboratories
